Only some compounds are listed: those with a hit (about 2.1% of all), similar ones and a draw of the others.
CXCR6 block = blocks human CXCR6 beta-arrestin recruitment; O00574; CHO-K1 PathHunter CXCR6 beta-arrestin, luminescence; inhibition, % at 20 µM; actives 0.36% (n = 360,000); AID 602244; in the data active = inhibition above about 34%, passing the limit was not always enough;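 also: antagonist mode with CXCL16 agonist at 10 nM final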
APJ antagonist = blocks the human apelin receptor APJ; CHO-K1 APJ beta-arrestin complementation, luminescence; actives 0.32% (n = 330,000); inhibition, % at 20 µM; AID 2521;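 active = inhibition above about 40% at 20 µM, limit read from the data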;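 also: cells challenged with 10 nM apelin-13 agonist together with compound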
m5-HT2A agonist = activates the mouse 5-HT2A serotonin receptor; actives 0.66% (n = 360,000); P35363; activation, % at 7.6 µM; CHO-K1 mHTR2A beta-arrestin complementation, luminescence; percent of 30 µM serotonin response;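 active = activation above a run cutoff, the mean activation of all tested compounds plus 3 SD, cut at about 14% in these data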
CCR6 antag = blocks CCL20-driven beta-arrestin recruitment at human CCR6 | actives 0.49% (n = 340,000) | CHO-K1 CCR6 PathHunter beta-arrestin, luminescence, CCL20-stimulated | AID 493098 | P51684 | inhibition, % at 20 µM;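 active = compounds whose inhibition of the agonist-driven luminescence signal at 20 µM reaches about 50%, limit read from the data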;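 also: cells stimulated with CCL20 at 14 nM final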
EBI2 antag = EBI2 (human) antagonism; P32249; EBI2 beta-arrestin recruitment, luminescence, 7a,25-OHC stimulated; inhibition, % at 5 µM; actives 0.81% (n = 360,000); AID 651636; in the data active = inhibition above about 38%;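 also: enzyme fragment complementation signal reports receptor beta-arrestin coupling in cells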
Target sequence (P32249 whole entry, looked up, the tested form may be a part): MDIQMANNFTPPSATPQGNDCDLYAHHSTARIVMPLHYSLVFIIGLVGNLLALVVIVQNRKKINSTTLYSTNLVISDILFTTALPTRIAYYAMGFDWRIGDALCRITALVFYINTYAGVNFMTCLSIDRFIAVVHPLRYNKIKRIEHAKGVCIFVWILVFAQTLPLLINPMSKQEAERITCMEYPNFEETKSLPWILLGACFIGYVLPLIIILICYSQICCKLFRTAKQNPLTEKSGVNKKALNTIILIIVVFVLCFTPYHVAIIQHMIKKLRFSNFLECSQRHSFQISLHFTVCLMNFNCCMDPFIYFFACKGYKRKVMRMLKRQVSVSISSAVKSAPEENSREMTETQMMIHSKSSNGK
APJ ag = agonists of human APJ apelin receptor | P35414 | CHO-K1 APJ PathHunter beta-arrestin, luminescence; 0% DMSO wells, 100% apelin | activation, % at 20 µM | actives 0.11% (n = 330,000);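 active = activation more than six SD over the plate average, tested at 20 µM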
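Assay system – PathHunter CHO-K1 APJ (AGTRL-1) beta-arrestin reporter cells · Compound – one dose, 20 µM compound, 1% DMSO · Timing – compound 90 min 25 °C, reagent 1 h · Measured by – luminescence from split beta-galactosidase complementation, Galacton Star/Emerald II substrate · Measure – beta-arrestin recruitment to APJ as agonist activity, luminescent signal · Benchmarks – DMSO vs Apelin-13 10 nM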
APJ antag confirm = confirmation of human APJ apelin receptor antagonists; inhibition, % at 20 µM; AID 2766; shares compounds with APJ antagonist; actives 66% (n = 950); APJ beta-arrestin recruitment, luminescence, antagonist mode; in the data active = inhibition above about 50%
CXCR6 antag conf = CXCR6 antagonism confirmation, single concentration. shares compounds with CXCR6 block. CHO-K1 CXCR6 PathHunter beta-arrestin, luminescence. inhibition, % at 20 µM. actives 65% (n = 700). AID 602409;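 active = mean inhibition over four retests above 40%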;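 also: receptor stimulated with 10 nM CXCL16 agonist; beta-galactosidase fragment complementation upon beta-arrestin recruitment to receptor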
EBI2 antag conf = EBI2 (human) antagonism, single concentration confirmation. shares compounds with EBI2 antag. EBI2 beta-arrestin luminescence, 7a,25-OHC antagonism. inhibition, % at 5 µM. actives 29% (n = 2,400). AID 651997;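 active = inhibition of at least 50%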
EBI2 ag = EBI2 agonism counter-screen. activation, % at 5 µM. shares compounds with EBI2 antag. EBI2-expressing cells, agonist mode, luminescence, 60 min; 0% vehicle, 100% 7α,25-dihydroxycholesterol control. 2,400 tested, under 10 active;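 active = activation of at least 50%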
bGal counter = counter-screen for EBI2 antagonists: E. coli beta-galactosidase inhibition; purified beta-galactosidase, luminescent Galacton Star, 15 min; AID 652176; actives 1% (n = 2,400); inhibition, % at 5 µM; shares compounds with EBI2 antag;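 active = replicate-average signal at least 3 plate SD below neutral wells, shown as high inhibition, flagging enzyme-inhibiting false positives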;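 also: higher means stronger loss of beta-gal luminescence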
Numbers stand for hits; n = inactive; x = no result shown.

SMILES	CXCR6 block	APJ antagonist	m5-HT2A agonist	CCR6 antag	EBI2 antag	APJ ag	CXCR6 antag conf	others
CN(c1ccccc1)S(=O)(=O)c1ccc(NC(=O)c2nc(S(C)(=O)=O)ncc2Cl)cc1	94	61	n	97	n	n	85	APJ antag confirm=111
Cc1cc2nc(N3C(=O)CNC3=S)sc2cc1C	50	n	n	x	n	n	61
CCN(CC)CC(=O)c1ccc(-c2ccccc2)cc1	n	94	n	72	n	n	x	APJ antag confirm=114
COCCNC(=O)C1(C)Cc2c(-c3cccc(NC(C)=O)c3)ccnc2O1 (centres undefined)	n	x	n	x	n	x	x
O/N=C1/CCCCC1c1ccccn1 (centres undefined)	57	n	n	n	n	n	n
N#CC(C#N)=C1C=CC=CN1/C(=C\c1ccccc1Cl)C(=O)c1ccccc1	93	x	n	116	n	x	82
CC(=O)OCCCNc1cc(Sc2nc3ccccc3s2)c2nonc2c1[N+](=O)[O-]	93	77	n	104	63	n	103	APJ antag confirm=101
CC(=O)c1ccc(N2CCN(C(=S)NCc3ccco3)CC2)cc1	n	45	n	n	n	n	x	APJ antag confirm=n
Cc1ccc(P(=O)(c2ccc(C)cc2)[C@@H](NC(c2ccccc2)c2ccccc2)c2ccccc2)cc1	41	x	n	x	n	x	41
CCOc1ccc(/C=C2/SC(=O)NC2=S)cc1	n	n	n	n	n	n	x
Cc1ccc(CC(=O)Nc2cccc(C(=O)Nc3c(C)n(C)n(-c4ccccc4)c3=O)c2)cc1C	n	x	n	x	n	x	x
CC(C)Oc1cc(F)ccc1-c1cc(C(=O)Nc2ccccc2)[nH]n1	n	x	n	x	n	x	x
COc1cccc2cc(C(=O)C3=C(O)C(=O)N(CCN4CCOCC4)C3c3cccs3)oc12 (centres undefined)	n	56	n	n	n	n	x	APJ antag confirm=n
COc1cccc(N2CC(C)Cn3c2nc2c3c(=O)n(CCN3CCOCC3)c(=O)n2C)c1 (centres undefined)	n	42	n	n	n	n	x	APJ antag confirm=62
Cc1ccc(N2CC(C(=O)NC3CCCCCC3)CC2=O)cc1 (centres undefined)	n	x	n	x	n	x	x
CCn1nc(NC(C)=O)c2cc3ccc(C)cc3nc21	44	n	n	n	n	n	n
O=C(C1=C(O)C(=O)N(CCN2CCOCC2)C1c1ccco1)c1cc2ccccc2o1 (centres undefined)	n	50	n	n	n	n	x	APJ antag confirm=n
Nc1ccc(C(=O)c2cccs2)cc1[N+](=O)[O-]	n	n	n	n	n	n	x
COc1cc(C(=O)NCC(c2ccco2)N2CCc3ccccc3C2)cc(OC)c1OC (centres undefined)	44	n	n	n	n	n	54
Cc1ccc(S(=O)(=O)NCC(=O)OCC(=O)c2ccc(S(=O)(=O)N3CCCCC3)cc2)cc1C	56	x	n	72	n	x	n
CCc1ccc2nc(Nc3nc(COC)cc(=O)[nH]3)nc(C)c2c1	n	n	n	n	n	n	x
O=c1[nH]c(=S)[nH]nc1Cc1ccc(Cl)c(Cl)c1	n	n	n	n	n	n	x
COc1ccc(CCNC(=O)c2ccc(Cl)cc2)cc1OC	n	n	n	n	n	n	x
CC(C)(C)N(Cc1ccccc1)C(=O)c1cc2ccccc2o1	n	45	n	n	n	n	x	APJ antag confirm=n
COc1ccc(/C=C2\SC(=S)N(NC(=O)c3ccncc3)C2=O)cc1OC	x	n	x	x	x	n	x
SMILES	CXCR6 block	APJ antagonist	m5-HT2A agonist	CCR6 antag	EBI2 antag	APJ ag	CXCR6 antag conf	others
COc1cc(OC)cc(C(=O)NCC(C)NC(=O)c2cc(OC)cc(OC)c2)c1 (centres undefined)	n	n	n	n	n	n	x
CC(=O)Nc1ccc(SCC(=O)Nc2ccc(Cl)cn2)cc1	n	n	n	n	n	n	x
Cc1ccc(/C=C/C(=O)N2CC(C)CC(C)C2)o1 (centres undefined)	76	n	n	n	n	n	n
Cc1ccccc1N1CCN(C(=S)c2ccccc2)CC1	n	n	n	n	n	n	x
COc1ccc(C(C)NC(=O)CC23CC4CC(CC(C4)C2)C3)cc1 (centres undefined)	n	n	n	n	n	n	x
CC(C)n1cc(/C=C(\C#N)S(=O)(=O)c2ccccc2)c2ccccc21	n	n	n	n	n	n	x
CC(=O)OCCCNc1cc(Sc2ccc(C)cc2)c2nonc2c1[N+](=O)[O-]	71	71	n	70	85	n	x	APJ antag confirm=103;EBI2 antag conf=n;EBI2 ag=n;bGal counter=n
CCN(CC)S(=O)(=O)c1ccc2oc(SCC(=O)Nc3cc(C)on3)nc2c1	n	43	n	x	n	n	x	APJ antag confirm=53
C=CCN(C(=O)CSC1=NC(=O)CN1C(C)=O)c1nc(C)c(-c2ccccc2)s1	40	n	n	n	n	n	n
COCc1cc(=O)[nH]c(Nc2nc3ccc(C)cc3o2)n1	46	52	n	n	n	n	47	APJ antag confirm=54
COC(=O)c1ccc2c(c1)C(C)(C)C(/C=C/c1ccc(OC)c(OC)c1OC)=[N+]2C	77	n	n	56	n	n	102
O=C(C#Cc1cccc([N+](=O)[O-])c1)c1ccccc1	72	n	n	x	n	n	71
CCOC(=O)c1cc(-c2ccc(F)cc2)nc2c1c(=O)[nH]c(=O)n2Cc1ccccc1	n	n	n	n	n	n	x
COC(=O)C1=C[C@@H](C(=O)OC)[C@@H]2C3=C(C(=O)[C@@]2(C)NC(=O)c2ccccc2)[C@H](C)C(C(=O)OC)=C(C(=O)OC)[C@@H]3C1	n	n	n	n	n	n	x
COc1ccc(CCN2CC(C(=O)N3CCC(OC)CC3)CCC2=O)cc1 (centres undefined)	n	n	n	n	n	n	x
CN1C(=O)[C@@H]2C[C@@]3([C@@]45C[C@H]6C(=O)N(C)[C@@H](Cc7ccccc7)C(=O)N6[C@@H]4Nc4ccccc45)c4ccccc4N[C@H]3N2C(=O)[C@@H]1Cc1ccccc1	n	n	n	n	n	n	x
CCCCCCCCN1C(=O)[C@H](CC(=O)NCC23CC4CC(CC(C4)C2)C3)C[C@@]2(C(=O)OCC)CCCC=C12	n	x	n	x	n	x	x
